Laboratory results: ChEMBL document CHEMBL4270565, “Design, synthesis and antimicrobial evaluation of propylene-tethered ciprofloxacin-isatin hybrids” (Eur J Med Chem, 2018)
In brackets after ≈: the same amount, converted by molar mass.

How the values were obtained:
Serratia marcescens = experiment: Antibacterial activity against Serratia marcescens ATCC 21074 after 18 to 24 hrs by two-fold serial dilution method; assay type: functional
Procedure, shortened: (§1)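 Agar two-fold dilution MIC. Compounds were dissolved in 0.1 N NaOH and water, then serially diluted in melted Mueller-Hinton agar, with top concentrations starting at 128. Plates were inoculated at about 10 cfu and incubated at 35 °C for 18–24 h. MIC was taken as the lowest concentration giving 90% inhibition of growth.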

[1] = tested on: Staphylococcus epidermidis; experiment: Potency index, ratio of levofloxacin MIC90 to compound MIC90 for methicillin-sensitive Staphylococcus epidermidis ATCC 12228; assay type: functional
Morganella morganii = experiment: Antibacterial activity against Morganella morganii ATCC 25830 after 18 to 24 hrs by two-fold serial dilution method; assay type: functional; procedure, shortened: as §1
Escherichia coli [2] = experiment: Antibacterial activity against extended-spectrum beta-lactamase deficient Escherichia coli ATCC 25922 after 18 to 24 hrs by two-fold serial dilution method; assay type: functional; procedure, shortened: as §1
[3] = AUC (0 to infinity) in ICR mouse at 50 mg/kg, po administered as single dose by HPLC analysis; assay type: ADME, organism-based; set-up: dose 50 mg/kg, route oral, time infinity; conditions: in vivo
Procedure, shortened: (§2)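 Mice (3 per group), fasted overnight, given a single oral dose of 50 mg/kg as a suspension in 0.5% CMC. Jugular vein blood taken at 0.25, 0.5, 1, 2, 4, 6, 8 and 24 h. Serum proteins precipitated with acetonitrile and centrifuged; the dried supernatant was redissolved in acetonitrile for HPLC. PK parameters were derived directly from the concentration–time data.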

Klebsiella pneumoniae [4] = experiment: Antibacterial activity against extended-spectrum beta-lactamase harboring Klebsiella pneumoniae ATCC 700603 after 18 to 24 hrs by two-fold serial dilution method; assay type: functional
Procedure, shortened: (§3)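 Agar two-fold serial dilution in Mueller-Hinton agar. Strains came from the Chinese Center for Disease Control and Prevention. Compounds were dissolved in 0.1 N NaOH and water, then diluted in melted agar to final levels stepping down from 128. Plates were inoculated with bacterial cfu and incubated at 35 C for 18–24 h. MIC is the lowest concentration giving 90% growth inhibition.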

[5] = Half life in mouse microsomes; assay type: ADME, Microsome
[6] = tested on: Mycobacterium tuberculosis; experiment: Antimycobacterial activity against Mycobacterium tuberculosis H37Rv after 7 days; assay type: functional; conditions: 168 h
Procedure, shortened: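 Rapid direct susceptibility test in 48-well plates. Two-fold dilutions of compound from DMSO stocks were mixed with an equal volume of bacterial suspension. Medium-only wells served as growth controls and water-only wells as no-growth controls. Plates were sealed and held at 37 C in a humid box, and controls were checked at 3 days. MIC (90% growth inhibition) was read visually by high-magnification observation of the cells and re-read at 7 days.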

[7] = Cmax in ICR mouse at 50 mg/kg, po administered as single dose by HPLC analysis; assay type: ADME, organism-based; set-up: dose 50 mg/kg, route oral; conditions: in vivo; procedure, shortened: as §2
[8] = tested on: Staphylococcus epidermidis; experiment: Potency index, ratio of ciprofloxacin MIC90 to compound MIC90 for methicillin-sensitive Staphylococcus epidermidis ATCC 12228; assay type: functional
[9] = tested on: Staphylococcus epidermidis; experiment: Antibacterial activity against methicillin-sensitive Staphylococcus epidermidis ATCC 12228 after 18 to 24 hrs by two-fold serial dilution method; assay type: functional; procedure, shortened: as §1
[10] = tested on: Staphylococcus epidermidis; experiment: Antibacterial activity against methicillin-resistant Staphylococcus epidermidis 13-3 after 18 to 24 hrs by two-fold serial dilution method; assay type: functional; procedure, shortened: as §3
Staphylococcus aureus [11] = experiment: Potency index, ratio of ciprofloxacin MIC90 to compound MIC90 for methicillin-sensitive Staphylococcus aureus ATCC 29213; assay type: functional
Proteus vulgaris = experiment: Antibacterial activity against Proteus vulgaris ATCC 29905 after 18 to 24 hrs by two-fold serial dilution method; assay type: functional; procedure, shortened: as §1
Staphylococcus aureus [12] = experiment: Antibacterial activity against methicillin-sensitive Staphylococcus aureus ATCC 29213 after 18 to 24 hrs by two-fold serial dilution method; assay type: functional; procedure, shortened: as §3
Klebsiella pneumoniae [13] = experiment: Antibacterial activity against extended-spectrum beta-lactamase deficient Klebsiella pneumoniae 15-2 after 18 to 24 hrs by two-fold serial dilution method; assay type: functional; procedure, shortened: as §1
Klebsiella aerogenes = experiment: Antibacterial activity against Enterobacter aerogenes ATCC 13048 after 18 to 24 hrs by two-fold serial dilution method; assay type: functional; procedure, shortened: as §1
[14] = Cytotoxicity against African green monkey Vero cells assessed as reduction in cell viability after 72 hrs by MTT assay; assay type: cell-based; conditions: chlorocebus sabaeus
Procedure, shortened: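 VERO cells were kept in MEM with Earle's salts and 10% FBS at 37 °C, 5% CO2. They were seeded in 96-well plates and allowed to recover for 24 h. Cells were then exposed to compounds in DMSO over a series from 1000 down to 4 for 72 h. Viability was read by MTT, and CC50 was calculated by Bliss analysis.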

Enterococcus faecalis [15] = experiment: Potency index, ratio of levofloxacin MIC90 to compound MIC90 for Enterococcus faecalis ATCC 29212; assay type: functional
Escherichia coli [16] = experiment: Antibacterial activity against extended-spectrum beta-lactamase harboring Escherichia coli ATCC 35218 after 18 to 24 hrs by two-fold serial dilution method; assay type: functional; procedure, shortened: as §3
Enterobacter cloacae = experiment: Antibacterial activity against Enterobacter cloacae ATCC 43560 after 18 to 24 hrs by two-fold serial dilution method; assay type: functional
Enterococcus faecalis [17] = experiment: Antibacterial activity against Enterococcus faecalis ATCC 51299 after 18 to 24 hrs by two-fold serial dilution method; assay type: functional; procedure, shortened: as §1
Enterococcus faecalis [18] = experiment: Potency index, ratio of levofloxacin MIC90 to compound MIC90 for Enterococcus faecalis ATCC 51299; assay type: functional
[19] = Tmax in ICR mouse at 50 mg/kg, po administered as single dose by HPLC analysis; assay type: ADME, organism-based; conditions: in vivo; procedure, shortened: as §2
Enterococcus faecalis [20] = experiment: Potency index, ratio of ciprofloxacin MIC90 to compound MIC90 for Enterococcus faecalis ATCC 29212; assay type: functional
[21] = tested on: Stenotrophomonas maltophilia; experiment: Antibacterial activity against Stenotrophomonas maltophilia ATCC 13636 after 18 to 24 hrs by two-fold serial dilution method; assay type: functional; procedure, shortened: as §1
[22] = Elimination half life in ICR mouse at 50 mg/kg, po administered as single dose by HPLC analysis; assay type: ADME, organism-based; conditions: in vivo, read-out: beta t1/2 (converted)
Providencia rettgeri = experiment: Antibacterial activity against Providencia rettgeri ATCC 31052 after 18 to 24 hrs by two-fold serial dilution method; assay type: functional; procedure, shortened: as §1
[23] = tested on: Acinetobacter calcoaceticus; experiment: Antibacterial activity against Acinetobacter calcoaceticus ATCC 19606 after 18 to 24 hrs by two-fold serial dilution method; assay type: functional; procedure, shortened: as §1
Citrobacter freundii = experiment: Antibacterial activity against extended-spectrum beta-lactamase harboring Citrobacter freundii ATCC 43864 after 18 to 24 hrs by two-fold serial dilution method; assay type: functional; procedure, shortened: as §3
Staphylococcus aureus [24] = experiment: Potency index, ratio of levofloxacin MIC90 to compound MIC90 for methicillin-sensitive Staphylococcus aureus ATCC 29213; assay type: functional
Enterococcus faecium [25] = experiment: Antibacterial activity against Enterococcus faecium 13-7 after 18 to 24 hrs by two-fold serial dilution method; assay type: functional; procedure, shortened: as §1
Pseudomonas aeruginosa = experiment: Antibacterial activity against Pseudomonas aeruginosa ATCC 27853 after 18 to 24 hrs by two-fold serial dilution method; assay type: functional; procedure, shortened: as §1
Staphylococcus aureus [26] = experiment: Antibacterial activity against methicillin-resistant Staphylococcus aureus ATCC 33591 after 18 to 24 hrs by two-fold serial dilution method; assay type: functional; procedure, shortened: as §3
Enterococcus faecium [27] = experiment: Antibacterial activity against Enterococcus faecium ATCC 700221 after 18 to 24 hrs by two-fold serial dilution method; assay type: functional; procedure, shortened: as §1
Proteus mirabilis = experiment: Antibacterial activity against Proteus mirabilis 13-1 after 18 to 24 hrs by two-fold serial dilution method; assay type: functional; procedure, shortened: as §1
Enterococcus faecalis [28] = experiment: Potency index, ratio of ciprofloxacin MIC90 to compound MIC90 for Enterococcus faecalis ATCC 51299; assay type: functional
Enterococcus faecalis [29] = experiment: Antibacterial activity against Enterococcus faecalis ATCC 29212 after 18 to 24 hrs by two-fold serial dilution method; assay type: functional; procedure, shortened: as §1

Structure (SMILES) | MIC90 (Serratia marcescens) [µg/mL] | MIC90 (Morganella morganii) [µg/mL] | MIC90 (Escherichia coli [2]) [µg/mL] | MIC90 (Klebsiella pneumoniae [4]) [µg/mL] | MIC90 [6] [µg/mL] | MIC90 [9] [µg/mL] | MIC90 [10] [µg/mL] | MIC90 (Proteus vulgaris) [µg/mL] | MIC90 (Staphylococcus aureus [12]) [µg/mL] | MIC90 (Klebsiella pneumoniae [13]) [µg/mL] | MIC90 (Klebsiella aerogenes) [µg/mL] | CC50 at 72 h [14] [µg/mL] | MIC90 (Escherichia coli [16]) [µg/mL] | MIC90 (Enterobacter cloacae) [µg/mL] | MIC90 (Enterococcus faecalis [17]) [µg/mL] | MIC90 [21] [µg/mL] | MIC90 (Providencia rettgeri) [µg/mL] | MIC90 [23] [µg/mL] | MIC90 (Citrobacter freundii) [µg/mL] | MIC90 (Enterococcus faecium [25]) [µg/mL] | also measured
CO/N=C1\C(=O)N(CCCN2CCN(c3cc4c(cc3F)c(=O)c(C(=O)O)cn4C3CC3)CC2)c2ccc(C)cc21 | 0.06 (≈ 0.107 µM) | ≤ 0.03 | ≤ 0.03 | 0.25 (≈ 0.445 µM) | 0.78 (≈ 1.39 µM) | 0.06 (≈ 0.107 µM) | 1 (≈ 1.78 µM) | ≤ 0.03 | 0.06 (≈ 0.107 µM) | ≤ 0.03 | ≤ 0.03 | 256 (≈ 456 µM) | ≤ 0.03 | ≤ 0.03 | 0.5 (≈ 0.89 µM) | ≤ 0.03 | ≤ 0.03 | 0.25 (≈ 0.445 µM) | ≤ 0.03 | 8 (≈ 14.2 µM) | Ratio [1]: 2 - 64; AUC(0-inf) [3]: 2860 ng·h/mL; half-life [5]: 0.283 h; Cmax [7]: 832 ng/mL; Ratio [8]: 2 - 64; Ratio (Staphylococcus aureus [11]): 2 - 64; Ratio (Enterococcus faecalis [15]): 2 - 64; Ratio (Enterococcus faecalis [18]): 2 - 64; Tmax [19]: 1.2 h; Ratio (Enterococcus faecalis [20]): 2 - 64; half-life [22]: 3.3 h; Ratio (Staphylococcus aureus [24]): 2 - 64; MIC90 (Pseudomonas aeruginosa): 0.5 µg/mL (≈ 0.89 µM); MIC90 (Staphylococcus aureus [26]): 0.06 µg/mL (≈ 0.107 µM); MIC90 (Enterococcus faecium [27]): 2 µg/mL (≈ 3.56 µM); MIC90 (Proteus mirabilis): ≤ 0.03 µg/mL; Ratio (Enterococcus faecalis [28]): 2 - 64; MIC90 (Enterococcus faecalis [29]): 0.5 µg/mL (≈ 0.89 µM)
CO/N=C1\C(=O)N(CCCN2CCN(c3cc4c(cc3F)c(=O)c(C(=O)OCCCN3C(=O)/C(=N/OC)c5cc(C)ccc53)cn4C3CC3)CC2)c2ccc(C)cc21 | 32 (≈ 40.4 µM) | 64 (≈ 80.8 µM) | 8 (≈ 10.1 µM) | 32 (≈ 40.4 µM) | 25 (≈ 31.6 µM) | 16 (≈ 20.2 µM) | 64 (≈ 80.8 µM) | 32 (≈ 40.4 µM) | 32 (≈ 40.4 µM) | 16 (≈ 20.2 µM) | 32 (≈ 40.4 µM) | 16 (≈ 20.2 µM) | 16 (≈ 20.2 µM) | 16 (≈ 20.2 µM) | 128 (≈ 162 µM) | 64 (≈ 80.8 µM) | 32 (≈ 40.4 µM) | 64 (≈ 80.8 µM) | 32 (≈ 40.4 µM) | > 128 | MIC90 (Pseudomonas aeruginosa): 32 µg/mL (≈ 40.4 µM); MIC90 (Staphylococcus aureus [26]): 32 µg/mL (≈ 40.4 µM); MIC90 (Enterococcus faecium [27]): 128 µg/mL (≈ 162 µM); MIC90 (Proteus mirabilis): 64 µg/mL (≈ 80.8 µM); MIC90 (Enterococcus faecalis [29]): 32 µg/mL (≈ 40.4 µM)
CCO/N=C1\C(=O)N(CCCN2CCN(c3cc4c(cc3F)c(=O)c(C(=O)O)cn4C3CC3)CC2)c2ccccc21 | 0.125 (≈ 0.223 µM) | 0.03 (≈ 0.0534 µM) | ≤ 0.03 | 0.5 (≈ 0.89 µM) | 0.78 (≈ 1.39 µM) | 0.25 (≈ 0.445 µM) | 2 (≈ 3.56 µM) | ≤ 0.03 | 0.25 (≈ 0.445 µM) | 0.03 (≈ 0.0534 µM) | ≤ 0.03 | 64 (≈ 114 µM) | ≤ 0.03 | 0.06 (≈ 0.107 µM) | 1 (≈ 1.78 µM) | 0.125 (≈ 0.223 µM) | ≤ 0.03 | 1 (≈ 1.78 µM) | ≤ 0.03 | 32 (≈ 57 µM) | MIC90 (Pseudomonas aeruginosa): 1 µg/mL (≈ 1.78 µM); MIC90 (Staphylococcus aureus [26]): 0.25 µg/mL (≈ 0.445 µM); MIC90 (Enterococcus faecium [27]): 8 µg/mL (≈ 14.2 µM); MIC90 (Proteus mirabilis): ≤ 0.03 µg/mL; MIC90 (Enterococcus faecalis [29]): 1 µg/mL (≈ 1.78 µM)
